Drawing on ChEMBL document CHEMBL1269001, “Design, synthesis and biological evaluation of quinoline amide derivatives as novel VEGFR-2 inhibitors” (Bioorg Med Chem Lett, 2010), this text covers IC50 for 24 compounds.

Test [1] deals with Vascular endothelial growth factor receptor 2 (Homo sapiens, UniProt P35968). Description: Inhibition of VEGFR2.
In test [2] the test system is HUVEC. Description: Inhibition of VEGF-induced proliferation in HUVEC cells assessed as BrdU incorporation by ELISA. In kind it is functional, cell-based. The following applies: Homo sapiens. The method in brief: (§1)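 HUVEC were seeded in 5% FBS medium on type 1 collagen-coated plates and incubated overnight at 37 °C, 5% CO₂. The medium was replaced with inhibitor at various concentrations in serum-free medium. Cells were incubated a further 72 h, with BrdU added during the last 18–24 h. Incorporation was read by ELISA.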
Background: Uptake of a labelled nucleoside into DNA is a usual measure of proliferation.

For test [3], the system named is HUVEC. Description: Inhibition of […]-induced proliferation in HUVEC cells assessed as BrdU incorporation by ELISA. The following applies: Homo sapiens. In kind it is functional, cell-based. The procedure, abridged: as §1

Sequence of Vascular endothelial growth factor receptor 2 (P35968 whole entry): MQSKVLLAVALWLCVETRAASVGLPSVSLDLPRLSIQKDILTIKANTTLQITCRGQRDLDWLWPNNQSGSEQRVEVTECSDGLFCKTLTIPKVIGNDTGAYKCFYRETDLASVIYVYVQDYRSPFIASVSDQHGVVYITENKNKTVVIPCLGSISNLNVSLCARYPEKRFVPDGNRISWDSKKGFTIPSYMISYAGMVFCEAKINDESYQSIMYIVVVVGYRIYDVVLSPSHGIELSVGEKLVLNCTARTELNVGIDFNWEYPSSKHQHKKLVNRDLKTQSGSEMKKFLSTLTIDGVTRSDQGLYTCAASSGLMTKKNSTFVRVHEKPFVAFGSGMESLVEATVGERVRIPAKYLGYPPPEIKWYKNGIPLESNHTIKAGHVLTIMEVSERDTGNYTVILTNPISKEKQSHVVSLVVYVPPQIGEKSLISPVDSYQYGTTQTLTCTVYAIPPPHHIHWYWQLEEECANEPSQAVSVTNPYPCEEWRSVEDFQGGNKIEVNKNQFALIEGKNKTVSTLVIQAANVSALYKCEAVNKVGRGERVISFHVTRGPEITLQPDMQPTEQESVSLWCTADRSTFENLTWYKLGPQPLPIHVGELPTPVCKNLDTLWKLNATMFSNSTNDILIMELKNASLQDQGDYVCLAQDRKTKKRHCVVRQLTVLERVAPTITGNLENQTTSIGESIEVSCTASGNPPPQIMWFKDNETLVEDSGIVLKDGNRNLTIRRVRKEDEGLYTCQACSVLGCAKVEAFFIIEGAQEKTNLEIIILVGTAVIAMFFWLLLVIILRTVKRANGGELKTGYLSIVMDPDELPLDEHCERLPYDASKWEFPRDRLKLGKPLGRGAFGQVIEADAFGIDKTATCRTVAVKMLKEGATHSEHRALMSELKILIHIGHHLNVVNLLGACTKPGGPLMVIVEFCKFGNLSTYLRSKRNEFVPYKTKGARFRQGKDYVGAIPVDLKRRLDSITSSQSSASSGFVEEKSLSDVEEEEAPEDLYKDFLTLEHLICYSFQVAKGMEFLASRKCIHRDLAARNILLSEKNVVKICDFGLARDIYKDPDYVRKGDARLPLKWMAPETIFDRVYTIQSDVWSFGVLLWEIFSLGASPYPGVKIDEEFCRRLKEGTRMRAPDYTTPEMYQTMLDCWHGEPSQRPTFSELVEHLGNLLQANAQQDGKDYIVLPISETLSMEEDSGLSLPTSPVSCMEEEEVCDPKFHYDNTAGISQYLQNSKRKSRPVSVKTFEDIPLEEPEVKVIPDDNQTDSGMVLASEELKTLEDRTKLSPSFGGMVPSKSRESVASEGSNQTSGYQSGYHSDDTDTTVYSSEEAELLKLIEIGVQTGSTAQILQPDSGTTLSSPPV

A word on the IC50: it is the concentration at which inhibition is half-maximal. For `O=C(Nc1cccc2cccnc12)c1ccccc1`, the results for the IC50 (in test [1]; with HUVEC [2]; with HUVEC [3]) were 135 nM, 72.4 nM and 1160 nM, respectively.

Take `O=C(Nc1cccc2cccnc12)c1ccc(Cl)cc1`: the IC50 was determined as 125 nM in test [1], 15.2 nM in the test with HUVEC [2] and 220 nM with HUVEC [3].

On to `O=C(Nc1cccc2cccnc12)c1ccccc1Cl`, for which the half-inhibitory concentration (IC50) in test [1] came to 23.6 nM; with HUVEC [2], 123 nM; in the test with HUVEC [3] it was 1150 nM.

Turning to `O=C(Nc1cccc2cccnc12)c1ccc(Cl)nc1`, the values for the IC50 (in test [1]; in the test with HUVEC [2]; in the test on HUVEC [3]) were 84.9 nM, 141 nM and 560 nM, respectively.

In the case of `O=C(Nc1cccc2cccnc12)c1cncc(Br)c1`, the figures for the IC50 (in test [1]; in the test with HUVEC [2]; in the test with HUVEC [3]) were 209 nM, 211 nM and 346 nM, respectively.

`O=C(Nc1cnc2ccccc2c1)c1ccccc1`: the half-inhibitory concentration (IC50) was 107 nM in test [1], 78.9 nM with HUVEC [2] and 68 nM in the test on HUVEC [3].

Take `O=C(Nc1cnc2ccccc2c1)c1cncc(Br)c1`: the values for the IC50 (in test [1]; with HUVEC [2]; with HUVEC [3]) were 88.5 nM, 59.5 nM and 1140 nM, respectively.

With `O=C(Nc1cccc2cccnc12)c1ccc([N+](=O)[O-])cc1`, the values for the half-maximal inhibitory concentration (IC50) (in test [1]; in the test with HUVEC [2]; in the test with HUVEC [3]) were 113 nM, 46.7 nM and 450 nM, respectively.

Take `O=C(Nc1cccc2cccnc12)c1cccc([N+](=O)[O-])c1`: the half-maximal inhibitory concentration (IC50) in test [1] came to 16.5 nM; in the test on HUVEC [2], 15.8 nM; with HUVEC [3] it was 210 nM.

Turning to `O=C(Nc1cccc2cccnc12)c1cc(Cl)ccc1O`, the values for the concentration for half-maximal inhibition (IC50) (in test [1]; in the test with HUVEC [2]; in the test on HUVEC [3]) were 3.8 nM, 5.5 nM and 110 nM, respectively.

For `Cc1ccc(C(=O)Nc2cccc3cccnc23)c(O)c1`, the half-maximal inhibitory concentration (IC50) in test [1] came to 9.6 nM; in the test on HUVEC [2], 19.8 nM; in the test with HUVEC [3], 45 nM.

As to `Cc1cccc(C(=O)Nc2cccc3cccnc23)c1O`, the IC50 in test [1] was 26.5 nM; in the test with HUVEC [2], 26.3 nM; with HUVEC [3], 1140 nM.

On to `O=C(Nc1cccc2cccnc12)c1cc(Br)cnc1O`, for which the IC50 in test [1] amounted to 5.5 nM; with HUVEC [2], 12.9 nM; in the test on HUVEC [3], 560 nM.

Consider `Cc1cnc(O)c(C(=O)Nc2cccc3cccnc23)c1`, for which the IC50 turned out to be 13.5 nM in test [1], 13.6 nM with HUVEC [2] and 1150 nM with HUVEC [3].

On to `Cc1cccc(C(=O)Nc2cnc3ccccc3c2)c1Br`, for which the figures for the 50% inhibitory concentration (IC50) (in test [1]; in the test on HUVEC [2]; with HUVEC [3]) were 28.4 nM, 11.6 nM and 660 nM, respectively.

With `Cc1cc(Cl)cc(C(=O)Nc2cnc3ccccc3c2)c1`, the figures for the IC50 (in test [1]; in the test on HUVEC [2]; in the test with HUVEC [3]) were 326 nM, 76.3 nM and 560 nM, respectively.

Take `O=C(Nc1cnc2ccccc2c1)c1cc(Br)cc(Br)c1O`: the IC50 in test [1] stood at 32.4 nM; with HUVEC [2] it was 18.9 nM; in the test with HUVEC [3] it was 240 nM.

For `O=C(Nc1cnc2ccccc2c1)c1cccc(Cl)c1O`, the figures for the half-inhibitory concentration (IC50) (in test [1]; in the test with HUVEC [2]; in the test on HUVEC [3]) were 72.8 nM, 28.4 nM and 340 nM, respectively.

Turning to `Cc1cc(Br)cc(C(=O)Nc2cnc3ccccc3c2)c1O`, the 50% inhibitory concentration (IC50) in test [1] came to 12.4 nM; in the test on HUVEC [2], 18.9 nM; in the test with HUVEC [3], 470 nM.

On to `O=C(Nc1cnc2ccccc2c1)c1cc(Cl)cnc1Br`, for which the IC50 was 23.4 nM in test [1], 58.9 nM with HUVEC [2] and 1240 nM in the test on HUVEC [3].

With `Cc1cnc(Cl)c(C(=O)Nc2cnc3ccccc3c2)c1`, the IC50 came to 102 nM in test [1], 77.6 nM in the test on HUVEC [2] and 885 nM in the test on HUVEC [3].

Consider `Cc1cc(Br)cc(C(=O)Nc2cnc3ccccc3c2)c1`, for which the IC50 in test [1] was determined as 113 nM; with HUVEC [2], 89.6 nM; in the test on HUVEC [3], 720 nM.

For `O=C(Nc1cnc2ccccc2c1)c1cc(Cl)c(O)nc1O`, the values for the concentration for half-maximal inhibition (IC50) (in test [1]; in the test on HUVEC [2]; in the test on HUVEC [3]) were 32.7 nM, 14.5 nM and 460 nM, respectively.

With `Cc1cccc(C(=O)Nc2cnc3ccccc3c2)c1O`, the 50% inhibitory concentration (IC50) in test [1] came to 25.5 nM; with HUVEC [2], 35.7 nM; in the test with HUVEC [3] it was 780 nM.
